Measured values as given in publication PMC3055594 (Glycobiology, 2010).
Like-named read-outs stand apart in the source and are kept apart here.

Columns and labels:
Mt-PrsA [1] = target: T1, Mt-PrsA (Mycobacterium tuberculosis, UniProt P9WKE3); conditions: 5 mM ligand
T1 sequence (P9WKE3 1-326): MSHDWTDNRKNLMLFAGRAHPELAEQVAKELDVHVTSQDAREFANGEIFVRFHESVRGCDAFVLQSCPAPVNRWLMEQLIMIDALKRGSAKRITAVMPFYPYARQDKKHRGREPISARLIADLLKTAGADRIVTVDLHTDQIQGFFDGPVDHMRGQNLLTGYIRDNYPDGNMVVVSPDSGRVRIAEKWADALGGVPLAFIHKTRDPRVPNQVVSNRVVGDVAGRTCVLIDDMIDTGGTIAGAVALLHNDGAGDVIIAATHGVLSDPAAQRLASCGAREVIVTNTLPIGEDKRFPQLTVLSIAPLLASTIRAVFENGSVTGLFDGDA
In short: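 Recombinant Mt-PrsA was purified by Ni2+-NTA with a 250 mM imidazole step to ~98% purity, then dialyzed into 50 mM KH2PO4 (pH 7.9), 300 mM NaCl, 1 mM DTT. Sedimentation velocity was run with absorbance optics using no ligand or 5 mM R5P, ATP or ADP. The read-out was the molar mass distribution c(M) against apparent molecular weight.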

[2] = test system: arabinofuranosyltransferases EmbA, EmbB, EmbC and AftB; assay type: biochemical, Mycobacterium smegmatis; conditions: EMB 100 µg/mL; ADP 2 mM
Mt-PrsA [3] = target: T1, Mt-PrsA; test: Intrinsic tryptophan fluorescence; assay type: binding
In short: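 Excitation was at 292 nm; emission spectra were taken at 300–400 nm 5 min after each ligand aliquot. ΔFemission at 335 nm was plotted against [L] and fitted for Kd and Hill n. R5P was titrated with or without 5 mM AMPPNP, and AMPPNP with or without 5 mM R5P.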

Mt-PrsA [4] = target: T1, Mt-PrsA; assay type: biochemical; conditions: 2 mM final concentration, 37°C
Mt-PrsA [5] = target: T1, Mt-PrsA; test: Continuous enzyme-coupled spectrophotometric assay of Mt-PrsA; assay type: biochemical
[6] = read-out: Kd (ITF), ligand alone, 70 µM Mt-PrsA

Nc1ncnc2c1ncn2[C@@H]1O[C@H](COP(=O)(O)OP(=O)(O)O)[C@@H](O)[C@H]1O [ADP]
effect on oligomeric state of Mt-PrsA, c(M) distribution (Mt-PrsA [1]): shifted toward an increase in the hexameric state
effect on AraT-dependent product formation [2]: inhibition of any AraT-dependent product formation
Hill coefficient (n) of binding (ITF) (Mt-PrsA [3]; ligand alone): 2
Kd (Mt-PrsA [3]; [6]): 513 µM
effect on Mt-PrsA activity / p[14C]Rpp formation (Mt-PrsA [4]): strongly inhibited
Ki (Mt-PrsA [5]; read-out: Ki against increasing [ATP], saturating [R5P], Eq. (6)): 522 µM

O=C[C@H](O)[C@H](O)[C@H](O)COP(=O)(O)O [R5P, ribose-5-phosphate]
effect on oligomeric state of Mt-PrsA, c(M) distribution (Mt-PrsA [1]): no apparent change in the equilibrium or oligomeric state
Kd (Mt-PrsA [3]; Kd (ITF), ligand alone, 70 µM Mt-PrsA): 24.8 µM
Kd (Mt-PrsA [3]; apparent Kd for R5P in the presence of AMPPNP, 5 mM AMPPNP): 21.4 µM
Km (Mt-PrsA [5]; read-out: Km for R5P, saturating ATP, 50 mM Pi, Eq. (2)): 8.2 µM
Vmax (increasing R5P) (Mt-PrsA [5]; saturating ATP, 50 mM Pi): 530 µmol⁻¹ min⁻¹ mg⁻¹

Nc1ncnc2c1ncn2C1OC(COP(=O)(O)OP(=O)(O)NP(=O)(O)O)C(O)C1O (stereo not drawn) [AMPPNP, 5'-adenylyl-β,γ-imidodiphosphate]
Hill coefficient (n) for AMPPNP in the presence of R5P (Mt-PrsA [3]; 5 mM R5P): 5
Hill coefficient (n) of binding (ITF) (Mt-PrsA [3]; ligand alone): ~4
Kd (Mt-PrsA [3]; [6]): 31 µM
Kd (Mt-PrsA [3]; read-out: Kd for AMPPNP in the presence of R5P, 5 mM R5P): 28.2 µM

O=P(O)(O)O [Pi, inorganic phosphate]
concentration required for full enzyme activation (Mt-PrsA [5]): 50 mM

CC[C@@H](CO)NCCN[C@@H](CC)CO [EMB, ethambutol]
effect on AraT-dependent product formation [2]: loss of the upper band with only the lower band remaining

Nc1ncnc2c1ncn2[C@@H]1O[C@H](COP(=O)(O)OP(=O)(O)OP(=O)(O)O)[C@@H](O)[C@H]1O [ATP]
c(M) peak position (Mt-PrsA [1]): ~70,000 Da
effect on oligomeric state of Mt-PrsA, c(M) distribution (Mt-PrsA [1]): reduction in the intensity of the hexameric species
Hill coefficient (n) of binding (ITF) (Mt-PrsA [3]; ligand alone): ~4
Kd (Mt-PrsA [3]; [6]): 28.3 µM
apparent Hill coefficient (n), kinetics (Mt-PrsA [5]; increasing [ATP], saturating R5P, 50 mM Pi): 1.68
Vmax for ATP (Mt-PrsA [5]; saturating R5P, 50 mM Pi): 601 µmol⁻¹ min⁻¹ mg⁻¹
S0.5 for ATP (Mt-PrsA [5]; saturating R5P, 50 mM Pi, Eq. (4)): 62.65 µM

[Ca+2].[Cl-].[Cl-] [CaCl2]
effect on Mt-PrsA activity / p[14C]Rpp formation (Mt-PrsA [4]): loss of Mt-PrsA activity
